Hit rate of the full screen: of about 220,000 compounds, about 630 (0.29%) were called active. The entries come from a sample that favours actives as a whole. A number with no mark means an inactive call.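 How the source made its calls: active means activation above its plate's cutoff, the mean activation of the plate's test wells plus 3 SD (cut at about 12% in these data); inactive means the rest.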
Each compound was assayed against Mucolipin-3 (Homo sapiens) (UniProt Q8TDD5) (assay: activators of mucolipin-3 cation channel – cell-based, HEK293 TRPML3-YFP, Fluo-8 calcium fluorescence, 3 µM, primary screen (AID 1448;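 further: 0% = DMSO only wells and 100% = carbachol wells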)). Settings: at 3 µM, active compounds read high, 100% = the carbachol control signal.
In short: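 Material: TRPML3-YFP stable HEK293 cells | Dosing: One concentration, 3 µM nominal, 0.3% DMSO | Timing: 125 s total fluorescence read per well | Technique: Fluo-8 calcium dye fluorescence, ex 470-495, em 515-575 nm | Measure: Percent activation from peak-to-basal fluorescence ratio, scaled between DMSO and carbachol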

Sequence of Mucolipin-3 (Homo sapiens) (Q8TDD5 whole entry, looked up): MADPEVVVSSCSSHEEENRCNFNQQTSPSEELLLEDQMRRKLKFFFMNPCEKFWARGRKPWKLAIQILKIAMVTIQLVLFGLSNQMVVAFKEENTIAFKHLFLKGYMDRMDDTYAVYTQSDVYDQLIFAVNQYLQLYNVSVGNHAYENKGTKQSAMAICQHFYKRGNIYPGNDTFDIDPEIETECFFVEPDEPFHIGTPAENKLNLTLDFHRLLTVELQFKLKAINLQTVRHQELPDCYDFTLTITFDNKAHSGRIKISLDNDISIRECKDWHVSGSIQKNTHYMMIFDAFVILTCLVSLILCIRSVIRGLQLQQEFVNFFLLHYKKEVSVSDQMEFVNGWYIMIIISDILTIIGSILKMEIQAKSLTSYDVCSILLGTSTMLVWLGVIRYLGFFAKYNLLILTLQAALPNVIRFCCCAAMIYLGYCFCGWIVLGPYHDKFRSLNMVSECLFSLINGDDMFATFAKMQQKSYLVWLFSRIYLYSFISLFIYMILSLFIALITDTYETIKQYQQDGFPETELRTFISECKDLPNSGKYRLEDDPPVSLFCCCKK

Compound | activation
COc1ccc(N2C(=O)/C(=C\c3ccco3)N=C2SCC(N)=O)cc1Cl | 0.09%
O=C(O)CCC(=O)Nc1nc2ccc([N+](=O)[O-])cc2s1 | 0.5%
CN(C)c1ccc(/C=C2\NC(=S)N(Cc3ccccc3)C2=O)cc1 | 19.5% (active)
Cc1nn(-c2cc(Cl)ccc2N)c(=O)c2ccccc12 | 0.26%
CC1CCCC(NC(=O)COC(=O)[C@@H]2CC(O)CN2S(=O)(=O)c2ccc3c(c2)OCCO3)C1C (some centres not stated) | 0.86%
CN(C)CCNC(CC(=O)Nc1ccc(Cl)c(Cl)c1)C(=O)O (configuration not stated) | -0.13%
O=C(CSc1nncn1-c1cccnc1)N1CCOCC1 | 0.63%
O=S(=O)(Nc1cc(S(=O)(=O)N2CCOCC2)ccc1N1CCCC1)c1cccs1 | -0.45%
CCn1c(SCC(=O)Nc2nccs2)nnc1-c1ccco1 | 0.4%
NNC(=O)c1cccc(COCC(F)(F)C(F)F)c1 | 0.05%
O=C(COC(=O)CC1CC2CCC1C2)NC(=O)NC1CCCC1 (configuration not stated) | 0%
Cc1sc2nc(CC(N)=O)[nH]c(=O)c2c1-c1ccccc1 | 0.25%
Cc1ccc(C2=N/C(=C\c3ccc(OS(=O)(=O)c4ccc(C)cc4)cc3)C(=O)O2)cc1 | 0.55%
CC(NC(=O)COC(=O)c1ccc2c(c1)OCO2)c1ccccc1 (configuration not stated) | -0.07%
Cc1cccc(CSc2ccc(-c3cccs3)nn2)c1 | 0.19%
CN(CCc1ccccn1)S(=O)(=O)c1ccc2c3c(cccc13)C(=O)N2 | 0.24%
Cc1ccc(C(NC(=O)N2CCCC2)C(Cl)(Cl)Cl)cc1F (configuration not stated) | -0.15%
Cc1cc2c(cc1C)N(C(=O)CN1C(=O)c3ccccc3C1=O)C(C)(C)c1ssc(=S)c1-2 | 81.4% (active)
Cn1ccc(NC(=O)Nc2ccc(Cl)cc2)n1 | 1.03%
CCN1CCN(c2nc(Nc3cccc(F)c3)nc(N)c2[N+](=O)[O-])CC1 | 0.34%
Cc1onc(-c2ccccc2)c1C(=O)NNC(=S)NC(=O)c1ccc(F)cc1 | 1.79%

Compound | activation
Cc1cccc(OCC(=O)NC(=S)Nc2ccccc2N2CCOCC2)c1 | 0.19%
Cc1ccnc(NC(=O)c2ccc(Cl)c([N+](=O)[O-])c2)c1 | 0.05%
Nc1c(C(=O)c2cccs2)sc2nsc(SCCN3CCCCC3)c12 | 23.1% (active)
CC1=C(C)CC2C(=O)N(c3cccc4ccccc34)C(=O)C2C1 (configuration not stated) | 0.86%
Cc1nnc(C)c2c(C)n(N)c(C)c12 | 0.94%
CCN1/C(=C/C(=S)Nc2ccccc2)Sc2ccccc21 | -0.23%
O=C(CN1CCN(C(=S)NC2CCCC2)CC1)Nc1ccc(Oc2ccccc2)cc1 | 3.02%
Cc1ccc(F)cc1NC(=O)N1CCCN(c2ccc(C(F)(F)F)cn2)CC1 | 2.2%
COc1cc(/C=N/Nc2nc3ccccc3s2)ccc1O | -0.85%
C=CCNC(=O)COC(=O)CNC(=O)c1cc(Cl)cc([N+](=O)[O-])c1 | 0.51%
CCOCC(=O)Nc1ncc(S(=O)(=O)c2ccc([N+](=O)[O-])cc2)s1 | 2.38%
O=C(CSc1nnc2ccc(-c3ccncc3)nn12)N1CCCCC1 | -0.71%
COC(=O)c1ccc(NC(=O)c2ccccc2NS(=O)(=O)c2ccccc2)cc1 | 11.1%
COCCNc1cc(NCCOC)c([N+](=O)[O-])cc1[N+](=O)[O-] | 0.69%
CC(C)N(C(=O)CSc1nc(COc2ccccc2)nc2ccccc12)C(C)C | -1.84%
COC(=O)c1ccccc1N=Nc1c(C)[nH][nH]c1=O | 0.25%
Cc1cccc(-n2cnc(C(=O)NNC(=S)Nc3ccccc3)c2)n1 | 0.89%
CN1CCN(/N=C/c2ccc(-c3ccc([N+](=O)[O-])cc3)o2)CC1 | 4.1%
O=C1NCC(=O)N(Cc2ccccc2)/C1=C/c1ccccc1 | 1.86%
CC(C)CNC(=O)C(=O)Nc1ccc(N(C)C)cc1 | 1.3%
CC(C)CCC(C)NC(=O)c1ccc2nccnc2c1 (configuration not stated) | -0.61%

Compound | activation
Cc1sc2ncnc(Sc3nc4ccccc4s3)c2c1C | 0.98%
CCOc1ccc(NC(=O)NNC(=O)c2ccc(Cl)cc2Cl)cc1 | 0.56%
Oc1ccc2ccc3cccc[n+]3c2c1 | 14.6% (active)
CC(C)c1c(O)nc(SCCOc2ccc(Cl)cc2)[nH]c1=O | 0.56%
NS(=O)(=O)c1ccc(NC(=S)NNC(=O)c2cccs2)cc1 | -0.19%
CCOc1ccc(CN2CCN(Cc3ccc(C)o3)CC2CCO)cc1 (configuration not stated) | 1.1%
CN(c1ccccc1)c1ccc(/C=c2\s/c(=C(/C#N)C(=O)C(C)(C)C)n(Cc3ccco3)c2=O)cc1 | 14.8% (active)
CCC(C(=O)Nc1ccc(C(C)C)cc1)c1ccccc1 (configuration not stated) | 15.7% (active)
CCn1c(Cc2ccccc2)nnc1SCC(=O)Nc1ccccc1 | -0.27%
NC(=O)c1ccc(NC(=O)COC(=O)c2c3c(nc4ccccc24)/C(=C\c2ccc4c(c2)OCO4)CCC3)cc1 | 29.2% (active)
C=C(C)Cn1c(C)cc(C)c(S(=O)(=O)c2ccccc2C)c1=O | 42% (active)
N#C/C(=C/c1ccc(N2CCCCC2)o1)C(=O)NCCc1c[nH]c2ccccc12 | 15.6% (active)
COc1ccc(C(=O)NC(=S)NNC(=O)CCc2ccccc2)cc1 | 2.05%
O=S(=O)(c1ccc(NC(=S)NN=C(C2CC2)C2CC2)cc1)N1CCOCC1 | 0.74%
CCc1c(C)nc2c(-c3ccccc3)c(C)nn2c1Nc1ccc(NC(C)=O)cc1 | -0.72%
O=C(Nc1nc2ccc([N+](=O)[O-])cc2s1)c1ccncc1 | 1.14%
COc1cc(NC(=O)c2cccnc2SC)cc(OC)c1 | -0.28%
CC1=CC(C)(C)N(C(=O)CSc2nnc(-c3ccccc3)o2)c2ccc(C)cc21 | 23.2% (active)
c1csc(-c2nnc(COc3ccc4c(c3)OCO4)o2)c1 | 0.41%
CC(/C=C/c1ccco1)=N/NC(=O)C1COc2ccccc2O1 (configuration not stated) | 1.2%
